Measured values collected from several papers.
Each line is one published result; the experiments were not run side by side.
Target: Serine/threonine-protein kinase Sgk1 (SGK1, Homo sapiens, UniProt O00141)

Fc1cccc(-n2cnc3c(NCc4nc5c(F)c(F)ccc5[nH]4)nc(N4CCOCC4)nc32)c1 — binding vs control (binding; competition with immobilised ligand; 10 µM): 24%
CSc1nc(C)c(-c2ccnc(Nc3ccc(N4CCOCC4)cc3)c2)[nH]1 — inhibition (enzyme activity; inhibitor; 10 µM): 34.8%
CNC(=O)c1cc(Oc2ccc(NC(=O)Nc3ccc(Cl)c(C(F)(F)F)c3)cc2)ccn1 — inhibition (enzyme activity; inhibitor; 0.3 µM): -15%
COc1cc(Nc2cnc(C#N)c(O[C@H](C)CN(C)C)n2)ncc1-c1cnn(C)c1 — remaining activity (enzyme activity; inhibitor; radiometric; 1 µM): 79%
C=CC(=O)Nc1cc(Nc2nccc(Nc3cc(Cl)c(F)cc3C(C)(C)O)n2)c(OC)cc1N1CC[C@@H](N(C)C)C1 — inhibition (enzyme activity; inhibitor; 1 µM): 12%
CC(C)(C)C(=O)c1sc(NC2CCCCC2)nc1N — remaining activity (enzyme activity; inhibitor; 10 µM): 91%
Cc1ccc(Nc2nccc(N(C)c3ccc4c(C)n(C)nc4c3)n2)cc1S(N)(=O)=O — inhibition (enzyme activity; inhibitor; 0.3 µM): -14%
CCCOc1ccc(OC)c(F)c1C(=O)c1ccc(C(=O)N[C@@H]2CNC[C@H]2NC(=O)c2ccc3[nH]ncc3c2)cc1 — remaining activity (enzyme activity; inhibitor; 0.75 µM): 34%
Nc1ncnc2n[nH]c(Nc3ccc(F)cc3)c12 — remaining signal (cell-free assay; 0.5 µM): 91.5%
CO[C@@H](C)c1c(Nc2ccc([C@@H](N(C)C(=O)C3CCS(=O)(=O)CC3)C(F)(F)F)cc2)cnc2cc(Cl)nn12 — remaining binding (cell-free assay; competition with immobilised ligand; 1 µM): 89%
CCN(CC)CCNC(=O)c1c(C)[nH]c(/C=C2\C(=O)Nc3ccc(F)cc32)c1C — inhibition (enzyme activity; inhibitor; 10 µM): 86%
COc1cc2ncnc(Nc3ccc(Oc4ccccc4)c(C)c3C)c2cc1OC — inhibition (enzyme activity; inhibitor; 1 µM): 0%
CCCS(=O)(=O)Nc1ccc(F)c(C(=O)c2c[nH]c3ncc(-c4ccc(Cl)cc4)cc23)c1F — inhibition (enzyme activity; inhibitor; 1 µM): < 10%
O=C(Nc1ccc(Oc2ccc(F)cc2)cc1)N1CCc2ncccc2[C@H]1c1ccc(F)cc1 — remaining binding (cell-free assay; competition with immobilised ligand; 1 µM): 95%
FC(F)(F)Oc1cccc(-c2cnc3ccc(-c4ccncc4)nn23)c1 — activity vs control (enzyme activity; inhibitor; radiometric; 5 µM): 108%
O=C(O)[C@@H]1[C@@H](Cn2nnc3ccccc3c2=O)CC[C@H]1C(=O)c1ccc(OCCC2CCOCC2)cc1 — remaining binding (cell-free assay; competition with immobilised ligand; 1 µM): 74%
CCN(CC)c1ccc(C2=NNC(=O)CC2C)cc1[N+](=O)[O-] (centres unmarked) — remaining activity (enzyme activity; inhibitor; 10 µM): 100%
Cc1cnc(NC2CCOCC2)nc1-n1cnc(C(=O)NC(CN)c2cc(F)cc(Cl)c2)c1 (centres unmarked) — remaining activity (enzyme activity; inhibitor; radiometric; 1 µM): 23%
CC(C)(C)c1nc(-c2cccc(NS(=O)(=O)c3c(F)cccc3F)c2F)c(-c2ccnc(N)n2)s1 — remaining activity (enzyme activity; inhibitor; radiometric; 1 µM): 75%
Cc1sc(C(=O)NC2COC2)cc1-n1cc(NC(=O)Nc2c(F)cccc2Cl)cn1 — remaining activity (enzyme activity; inhibitor; 10 µM): 115%
CC/C(=N\NC(=O)NCc1cccc(O)c1)c1ccc(O)c(C)c1O — inhibition (enzyme activity; inhibitor; 0.1 µM): 75.4%
c1nc2c(Nc3ccc4c(c3)OCCO4)nc(Nc3ccc4c(c3)OCCO4)nc2[nH]1 — activity vs control (enzyme activity; inhibitor; 10 µM): 100%
CC(=O)C1=C(C)N(c2cccc(C(F)(F)F)c2)C(=O)N[C@@H]1c1ccc(C#N)nc1 — remaining binding (cell-free assay; competition with immobilised ligand; 1 µM): 100%
FC(F)c1nc2ccccc2n1-c1nc(N2CCOCC2)nc(N2CCOCC2)n1 — remaining activity (enzyme activity; inhibitor; 10 µM): 98%
Cc1ccc(C(=O)Nc2ccc(CN3CCN(C)CC3)c(C(F)(F)F)c2)cc1C#Cc1cnc2cccnn12 — remaining activity (enzyme activity; inhibitor; 23.5 nM): 94%
CNCc1ccc(-c2cc(-c3nc(-c4ccc(S(=O)(=O)C(C)C)cc4)cnc3N)on2)cc1 — inhibition (enzyme activity; inhibitor; 0.4 µM): 0%
COc1cc(Cl)c(C(=O)N[C@@H](CN[C@H]2CC[C@@H](N)CC2)Cc2ccc(C#N)cc2)cc1-c1ccc(CN[C@H](C)c2ccc(C)cc2)o1 — remaining activity (enzyme activity; inhibitor; 1 µM): 94%
CCOCCn1cc(C(=O)Nc2ccc(-n3nc(-c4cccnc4)cc3C(F)(F)F)cn2)ccc1=O — remaining binding (cell-free assay; competition with immobilised ligand; 1 µM): 83%
CN(c1ncccc1CNc1nc(Nc2ccc3c(c2)CC(=O)N3)ncc1C(F)(F)F)S(C)(=O)=O — inhibition (enzyme activity; inhibitor; 1 µM): 13.4%
CCC(=N\O)/C(C)=C/c1ccc(F)cc1 — remaining binding (cell-free assay; competition with immobilised ligand; 1 µM): 89%
CN(C)C1CCN(CC#Cc2nn(C3CCCC3)c3nc(NCc4ccccc4)ncc23)C1 (centres unmarked) — inhibition (enzyme activity; inhibitor; FRET; 1 µM): 9%
O=C(NCCCC1CCCCC1)c1ccc(CNC(=O)c2cnn(-c3ccccc3)c2C(F)(F)F)cc1 — remaining binding (cell-free assay; competition with immobilised ligand; 0.1 µM): 100%
Nc1nc(Nc2ccccc2)sc1C(=O)c1c(F)cccc1F — remaining activity (enzyme activity; inhibitor; 10 µM): 98%
C[C@@H]1CN(c2cc(-c3n[nH]c4ccc(OC5(C)CC5)cc34)ncn2)C[C@H](C)O1 — remaining binding (cell-free assay; competition with immobilised ligand; 0.1 µM): 89%
N#CCCc1ccc2c(c1)-c1[nH]c3ccc([N+](=O)[O-])cc3c1CC(=O)N2 — remaining signal (cell-free assay; 0.5 µM): 87.9%
